This is an account of results in PubChem BioAssay AID588754 (Broad Institute, 2011).

Activity calls are given as the source filed them.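 The calls were made as follows: active = fitted curve shows reduced dye-labelled HDL uptake, half-maximal concentration at most ten times top dose; inconclusive = flat curve with 30 to 70% inhibition, or unreliable fit; inactive = the rest.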

Scavenger receptor class B member 1 (Mus musculus), sequence (Q61009 whole entry, looked up): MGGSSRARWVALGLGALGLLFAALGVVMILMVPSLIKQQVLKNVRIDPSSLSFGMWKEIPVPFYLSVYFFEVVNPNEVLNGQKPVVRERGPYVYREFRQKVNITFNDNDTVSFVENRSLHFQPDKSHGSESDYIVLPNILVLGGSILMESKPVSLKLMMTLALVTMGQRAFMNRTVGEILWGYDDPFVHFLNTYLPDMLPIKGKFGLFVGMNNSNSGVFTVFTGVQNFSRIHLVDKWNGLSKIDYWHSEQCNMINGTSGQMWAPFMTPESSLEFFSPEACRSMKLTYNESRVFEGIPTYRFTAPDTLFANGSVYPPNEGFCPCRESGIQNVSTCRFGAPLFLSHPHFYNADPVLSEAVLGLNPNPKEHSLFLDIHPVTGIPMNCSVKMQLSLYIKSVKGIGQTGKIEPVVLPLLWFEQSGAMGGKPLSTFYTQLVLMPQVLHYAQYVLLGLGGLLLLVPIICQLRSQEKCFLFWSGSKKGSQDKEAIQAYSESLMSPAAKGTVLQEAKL

For one test, the target named is Scavenger receptor class B member 1 (Mus musculus) (UniProt Q61009). In words: inhibition of HDL lipid transfer via mSR-BI – ldlA[mSR-BI] CHO cells, powder samples, set 5, dose response (AID 588754). As to conditions: DiI-HDL uptake fluorescence, 3 h. An outline of the steps:
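Detection: bottom-read DiI fluorescence after washing, ex 550/em 595 nm; Assay system: LDL receptor-deficient CHO ldlA cells overexpressing murine SR-BI; Medium: Ham's F12 with fatty acid-free BSA and HEPES; Schedule: 3 h exposure to compound plus DiI-HDL at 37 °C; Also added: DiI-labeled HDL at 10 µg/mL final.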
One may read the AC50 as the concentration at which the activity in the assay is half-maximal. As to `COc1ccc(-c2nnn(CC(=O)N(CC(=O)N(C)C3CCCC3)C3CCCCC3)n2)cc1OC`, the AC50 is 1.61 µM.
Still for that read-out and setting: next, `C[C@@H](C(=O)NC1CCCC1)N(C(=O)Cn1nnc(-c2ccc3c(c2)OCO3)n1)C1CCCCC1`: 2.27 µM; `COc1cc(OC)cc(C(=O)Nc2nc(-c3ccc4c(c3)CCN4C(=O)OC(C)(C)C)cs2)c1`: 0.000909 µM.
On the same count and under the same terms, as for `O=C(CN(C(=O)Cn1nnc(-c2ccc3c(c2)OCO3)n1)C1CCCCC1)NC1CCCC1`, the figure is 0.0602 µM.
Same read-out and setting: as for `CCC(=O)N1CCc2cc(-c3csc(NCc4cc(OC)cc(OC)c4)n3)ccc21`, the figure is 0.372 µM.
As for `C[C@H](C(=O)NC1CCCC1)N(C(=O)Cn1nnc(-c2ccc3c(c2)OCO3)n1)C1CCCCC1`, the AC50 is 0.0189 µM.
Still for that read-out and setting: as for `O=C(Nc1nc(-c2ccc3c(c2)CCN3)cs1)c1ccco1`, the figure is 0.0211 µM.
On the same count and under the same terms, as for `CCC(=O)Nc1ccc(-c2csc(NC(=O)c3cccc(OC)c3)n2)cc1`, the figure is 0.11 µM.
Same read-out and setting: as for `CCC(=O)N1CC(C)(C)c2cc(-c3csc(NC(=O)c4cc(OC)cc(OC)c4)n3)ccc21`, the figure is 0.0103 µM; as for `CCC(=O)N1CCc2cc(-c3csc(NC(=O)c4cc(OC)cc(OC)c4)n3)ccc21`, 0.0426 µM; as for `CC(=O)N1CCc2cc(-c3nc(NC(=O)c4cccc(OC(F)(F)F)c4)sc3C)ccc21`, 0.026 µM.
For `COc1ccc(-c2nnn(CC(=O)N(CC(=O)N3CCCCC3)C3CCCCC3)n2)cc1OC`, the AC50 was 9.2 µM.
The same measure, in the same setting: next, `COc1cc(OC)cc(C(=O)Nc2nc(-c3ccc4c(c3)CCN4C(=O)CN(C)C)cs2)c1`: 0.0195 µM.
Same read-out and setting: as for `COc1cc(OC)cc(C(=O)Nc2nc(-c3ccc4c(c3)CCN4C(C)=O)cs2)c1`, the figure is 0.207 µM.
The same measure, in the same setting: next, `COc1ccc(-c2nnn(CC(=O)N(C3CCCCC3)C(C)C(=O)NC3CCCC3)n2)cc1OC` (stereo not drawn): 0.0652 µM.
`CCNC(=O)N1CCc2cc(-c3csc(NC(=O)c4cc(OC)cc(OC)c4)n3)ccc21`: the AC50 was 0.00228 µM.
The same measure, in the same setting: as for `CCC(=O)N1CCc2cc(-c3csc(NC(=O)c4cc(OC)c(OC)c(OC)c4)n3)ccc21`, the figure is 0.00276 µM; as for `CCC(=O)N1CCc2cc(-c3csc(NC(=O)c4cccc(OC)c4)n3)ccc21`, 0.035 µM.
On the same count and under the same terms, next, `COc1ccc(-c2nnn(CC(=O)N(CC(=O)NC3CCCC3)C3CCCCC3)n2)cc1OC`: 0.0365 µM; `CCC(=O)N1CC(C)(C)c2cc(-c3csc(NC(=O)c4ccco4)n3)ccc21`: 0.0203 µM; `CCCCCCC1CCC/C1=N\NC(N)=S` (stereo not drawn): 0.0166 µM.
In the case of `Cc1ccc2oc(-c3cccc(NC(=O)c4cc(-n5cnnc5)ccc4Cl)c3)nc2c1`, the AC50 is 3.62 µM.
Take `CCC(=O)N1CCc2cc(-c3csc(NC(=O)c4ccc(F)c(OC)c4)n3)ccc21`: the AC50 is 0.0258 µM.
The same measure, in the same setting: next, `CC(C(=O)NC1CCCC1)N(C(=O)Cn1nnc(-c2ccc3c(c2)OCO3)n1)C1CCCCC1` (stereo not drawn): 0.0499 µM.
The same measure, in the same setting: next, `CCC(=O)N1CCc2cc(-c3csc(NC(=O)c4cc5ccccc5o4)n3)ccc21`: 0.256 µM.
The same measure, in the same setting: next, `COC(=O)N1CCc2cc(-c3csc(NC(=O)c4cc(OC)cc(OC)c4)n3)ccc21`: 0.039 µM.
On to `COc1ccc(-c2cc(CC(=O)N(C3CCCCC3)C(C)C(=O)NC3CCCC3)no2)cc1OC` (stereo not drawn), for which the concentration at half-maximal activity (AC50) was 0.0294 µM.
The same measure, in the same setting: as for `COCC(=O)N1CCc2cc(-c3csc(NC(=O)c4cc(OC)cc(OC)c4)n3)ccc21`, the figure is 0.00281 µM; as for `CCC(=O)N1CCc2cc(-c3csc(NC(=O)c4cccc(OC(F)(F)F)c4)n3)ccc21`, 0.266 µM; as for `C[C@@H]1CN([C@H](C)CO)C(=O)c2cc(NC(=O)Cc3cn(C)c4ccccc34)ccc2O[C@H]1CN(C)S(=O)(=O)c1ccc(Cl)cc1`, 0.00598 µM.
The same measure, in the same setting: as for `CCC(=O)n1ccc2cc(-c3csc(NC(=O)c4cc(OC)cc(OC)c4)n3)ccc21`, the figure is 0.0893 µM; as for `COc1ccc(-c2nc(CC(=O)N(C3CCCCC3)C(C)C(=O)NC3CCCC3)co2)cc1OC` (stereo not drawn), 0.148 µM.

Staying with this test, now noted: DiI-HDL uptake fluorescence, 3 h, at 35 µM (top of the series).
Consider `COc1c(NC(=O)C(=O)c2ccc(OCCN3CCOCC3)c3ccccc23)cc(C(C)(C)C)cc1NS(C)(=O)=O`, for which the “activity change, negative = inhibition” value was “inactive”.
